Legend:
Format in all cases: functional, organism-based
[1] = species: Homo sapiens; test: Antiplatelet aggregation (platelet activating factor-induced) activity at a concentration of 2 ng/mL
Procedure, shortened: (§1)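 Platelets preincubated with test compound, aspirin or DMSO (0.5%, control) at 37 °C for 3 min, then aggregation inducer added (arachidonic acid, collagen, PAF or thrombin). IC50 values given as means ± S.E. (n=3).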

[2] = species: Homo sapiens; test: Antiplatelet aggregation (thrombin-induced) activity at a concentration of 0.1 U; procedure, shortened: as §1
[3] = species: Homo sapiens; test: Antiplatelet aggregation (collagen-induced) activity at a concentration of 10 ug/mL; procedure, shortened: as §1
[4] = species: Homo sapiens; test: Inhibitory activity against arachidonic acid-induced platelet aggregation at a concentration of 100 uM was determined; procedure, shortened: as §1

Structure (SMILES)	IC50 [1]	IC50 [2]	IC50 [3]	IC50 [4]
COc1cc2c(cc1OC)C1=C(c3ccc(Cl)cc3)C(=O)C(=O)N1CC2	84.8 µM	> 100 µM	30 µM	52.8 µM
COc1cc2c(cc1OC)C1=C(c3ccccc3Br)C(=O)C(=O)N1CC2	> 100 µM	> 100 µM	39.8 µM	> 100 µM
COc1cc2c(cc1OC)C1=C(c3ccccc3OC)C(=O)C(=O)N1CC2	> 100 µM	> 100 µM	35.8 µM	65.5 µM
CC(=O)Oc1ccccc1C(=O)O [ASPIRIN]	> 100 µM	> 100 µM	22.4 µM	44.6 µM

Continued, values first:

IC50 [1]	IC50 [2]	IC50 [3]	IC50 [4]	Structure (SMILES)
> 100 µM	> 100 µM	44.9 µM	78.3 µM	COc1cc2c(cc1OC)C1=C(c3ccccc3Cl)C(=O)C(=O)N1CC2
> 100 µM	> 100 µM	29.8 µM	72.7 µM	COc1cc2c(cc1OC)C1=C(c3ccc(Br)cc3)C(=O)C(=O)N1CC2
> 100 µM	> 100 µM	23.3 µM	45.5 µM	COc1cc2c(cc1OC)C1=C(c3cccc(Br)c3)C(=O)C(=O)N1CC2
> 100 µM	> 100 µM	37.5 µM	53.8 µM	COc1cc2c(cc1OC)C1=C(c3cccc(Cl)c3)C(=O)C(=O)N1CC2
> 100 µM	> 100 µM	6.1 µM	21 µM	COc1cccc(C2=C3c4cc(OC)c(OC)cc4CCN3C(=O)C2=O)c1
33.2 µM	30.7 µM	9.15 µM	15.2 µM	COc1ccc(C2=C3c4cc(OC)c(OC)cc4CCN3C(=O)C2=O)cc1
